Assay results: ChEMBL document CHEMBL1212762, “In vivo activity of ceftobiprole in murine skin infections due to Staphylococcus aureus and Pseudomonas aeruginosa” (Antimicrob Agents Chemother, 2010)

How the values were obtained:
[1] = tested on: Pseudomonas aeruginosa; assay: Antimicrobial activity against Pseudomonas aeruginosa OC 4351 infected in immunocompromized SKH1 mouse assessed as lesion volume at 25 mg/kg/day, sc measured after 48 hrs postinfection (reference value: 2234 mm3); type: functional; settings: route subcutaneous
[2] = tested on: Pseudomonas aeruginosa; assay: Antimicrobial activity against Pseudomonas aeruginosa OC 4351 infected in immunocompromized SKH1 mouse assessed as lesion volume at 100 mg/kg/day, sc measured after 48 hrs postinfection (reference value: 2234 mm3); type: functional; settings: route subcutaneous
[3] = tested on: Pseudomonas aeruginosa; assay: Antimicrobial activity against Pseudomonas aeruginosa OC 4354 infected in immunocompromized SKH1 mouse assessed as lesion volume at 1.6 mg/kg/day, sc measured after 48 hrs postinfection (reference value: 2195 mm3); type: functional; settings: route subcutaneous
[4] = tested on: Pseudomonas aeruginosa; assay: Antimicrobial activity against Pseudomonas aeruginosa OC 4354 infected in immunocompromized SKH1 mouse assessed as lesion volume at 25 mg/kg/day, sc measured after 48 hrs postinfection (reference value: 2195 mm3); type: functional; settings: route subcutaneous
[5] = tested on: Pseudomonas aeruginosa; assay: Antimicrobial activity against Pseudomonas aeruginosa OC 4354 infected in immunocompromized SKH1 mouse assessed as lesion volume at 100 mg/kg/day, sc measured after 48 hrs postinfection (reference value: 2195 mm3); type: functional; settings: route subcutaneous
[6] = tested on: Pseudomonas aeruginosa; assay: Antimicrobial activity against Pseudomonas aeruginosa OC 4354 infected in immunocompromized SKH1 mouse assessed as log change in bacterial colony forming unit at 1.6 mg/kg/day, sc; type: functional; settings: route subcutaneous
Procedure, shortened: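 Female SKH1 hairless mice made neutropenic with ip cyclophosphamide (150 mg/kg 5 days and 100 mg/kg 1 day before infection). 0.2 ml s.c. Cytodex bead (0.1% vol/vol) inoculum in BHI: OC 4351 left flank, OC 4354 right flank. Drug s.c. at 1, 3, 25, 27 h postinfection. Killed at 48 h; skin homogenised in saline, plated on TSA 18 h 37°C; Δlog CFU/g versus inoculum. 5 mice/dose, run twice.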

[7] = fT>MIC in Staphylococcus aureus OC 8525 infected sc dosed SKH1 mouse at 50 mg/kg, sc administered twice at 1 and 3 hrs after infection; type: functional; settings: route subcutaneous
[8] = fT>MIC in Pseudomonas aeruginosa OC 4351 infected sc dosed SKH1 mouse at 50 mg/kg, sc administered twice at 1 and 3 hrs after infection; type: functional; settings: route subcutaneous
[9] = fT>MIC in Pseudomonas aeruginosa OC 4354 infected sc dosed SKH1 mouse at 50 mg/kg, sc administered twice at 1 and 3 hrs after infection; type: functional; settings: route subcutaneous
[10] = fT>MIC in Staphylococcus aureus OC 4172 infected sc dosed SKH1 mouse administered in 24 hrs dosing interval; type: functional
Procedure, shortened: (§1)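 Plasma levels came from female hairless SKH1 mice given single s.c. doses at the nape 24 h after flank s.c. infection with Cytodex beads. S. aureus work used immunocompetent mice. P. aeruginosa work used mice made neutropenic with cyclophosphamide i.p., 150 mg/kg at day −5 and 100 mg/kg at day −1. Drug assayed by HPLC with diode-array detection. Noncompartmental analysis.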

[11] = fT>MIC in Staphylococcus aureus OC 8525 infected sc dosed SKH1 mouse administered in 24 hrs dosing interval; type: functional; procedure, shortened: as §1
[12] = fT>MIC in Pseudomonas aeruginosa OC 4354 infected sc dosed SKH1 mouse administered in 24 hrs dosing interval; type: functional; procedure, shortened: as §1
[13] = Half life in immunocompromized SKH1 mouse plasma at 50 mg/kg, sc; type: ADME, organism-based; parameters: dose 50 mg/kg, route subcutaneous
[14] = Half life in immunocompromized SKH1 mouse skin at 50 mg/kg, sc; type: ADME, organism-based, Zone of skin; parameters: dose 50 mg/kg, route subcutaneous
Procedure, shortened: (§2)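 Female SKH1 hairless mice, immunocompetent or cyclophosphamide-neutropenic, infected s.c. with MRSA OC 8525 or P. aeruginosa OC 4354 on the Cytodex beads (left flank), sterile beads on the right. Single dose 24 h later: s.c. at the nape, or linezolid 50 mg/kg oral. Plasma and skin (DMSO homogenate) sampled over time, HPLC with diode array.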

[15] = Tmax in immunocompromized SKH1 mouse plasma at 50 mg/kg, sc; type: ADME, organism-based; parameters: dose 50 mg/kg, route subcutaneous; procedure, shortened: as §2
[16] = Tmax in Staphylococcus aureus infected […] SKH1 mouse skin at 50 mg/kg, sc; type: ADME, organism-based, Zone of skin; parameters: dose 50 mg/kg, route subcutaneous
[17] = tested on: Zone of skin; assay: fCmax in immunocompromized SKH1 mouse skin at 50 mg/kg, sc; type: ADME, organism-based; parameters: dose 50 mg/kg, route subcutaneous; settings: in vivo; procedure, shortened: as §2
[18] = tested on: Zone of skin; assay: fAUC (0-infinity) in immunocompromized SKH1 mouse skin at 50 mg/kg, sc; type: ADME, organism-based; parameters: dose 50 mg/kg, route subcutaneous; settings: in vivo; procedure, shortened: as §2
[19] = tested on: Zone of skin; assay: fAUC (0-infinity) in Staphylococcus aureus infected immunocompromized SKH1 mouse skin at 50 mg/kg, sc; type: ADME, organism-based; parameters: dose 50 mg/kg, route subcutaneous; settings: in vivo
[20] = tested on: Staphylococcus aureus; assay: Antimicrobial activity against methicillin-susceptible Staphylococcus aureus OC 4172 assessed as inhibition of growth by broth microdilution method; type: functional
[21] = tested on: Staphylococcus aureus; assay: Antimicrobial activity against methicillin-resistant Staphylococcus aureus OC 8525 assessed as inhibition of growth by broth microdilution method; type: functional
[22] = Half life in immunocompetent SKH1 mouse plasma at 50 mg/kg, sc; type: ADME, organism-based; parameters: dose 50 mg/kg, route subcutaneous
[23] = Half life in immunocompetent SKH1 mouse skin at 50 mg/kg, sc; type: ADME, organism-based, Zone of skin; parameters: dose 50 mg/kg, route subcutaneous; procedure, shortened: as §2
[24] = Tmax in immunocompetent SKH1 mouse plasma at 12.5 mg/kg, sc; type: ADME, organism-based; parameters: dose 12.5 mg/kg, route subcutaneous; procedure, shortened: as §2
[25] = Tmax in immunocompetent SKH1 mouse plasma at 50 mg/kg, sc; type: ADME, organism-based; parameters: dose 50 mg/kg, route subcutaneous; procedure, shortened: as §2
[26] = Tmax in immunocompetent SKH1 mouse skin at 50 mg/kg, sc; type: ADME, organism-based, Zone of skin; parameters: dose 50 mg/kg, route subcutaneous; procedure, shortened: as §2
[27] = Tmax in Staphylococcus aureus infected immunocompetent SKH1 mouse skin at 50 mg/kg, sc; type: ADME, organism-based, Zone of skin; parameters: dose 50 mg/kg, route subcutaneous; procedure, shortened: as §2
[28] = tested on: Plasma; assay: fCmax in immunocompetent SKH1 mouse plasma at 12.5 mg/kg, sc; type: ADME, organism-based; parameters: dose 12.5 mg/kg, route subcutaneous; settings: in vivo; procedure, shortened: as §2
[29] = tested on: Zone of skin; assay: fCmax in immunocompetent SKH1 mouse skin at 50 mg/kg, sc; type: ADME, organism-based; parameters: dose 50 mg/kg, route subcutaneous; settings: in vivo; procedure, shortened: as §2
[30] = tested on: Plasma; assay: fAUC (0-infinity) in immunocompetent SKH1 mouse plasma at 50 mg/kg, sc; type: ADME, organism-based; parameters: dose 50 mg/kg, route subcutaneous; settings: in vivo; procedure, shortened: as §2
[31] = tested on: Zone of skin; assay: fAUC (0-infinity) in Staphylococcus aureus infected immunocompetent SKH1 mouse skin at 50 mg/kg, sc; type: ADME, organism-based; parameters: dose 50 mg/kg, route subcutaneous; settings: in vivo; procedure, shortened: as §2
[32] = tested on: Staphylococcus aureus; assay: Antimicrobial activity against methicillin-resistant Staphylococcus aureus OC 8525 infected immunocompetent SKH1 mouse assessed as lesion volume at 25 mg/kg/day, sc measured after 48 hrs postinfection (reference value: 1535 mm3); settings: route subcutaneous
[33] = tested on: Staphylococcus aureus; assay: Antimicrobial activity against methicillin-susceptible Staphylococcus aureus Smith OC 4172 infected immunocompetent SKH1 mouse assessed as lesion volume at 25 mg/kg/day, sc measured after 48 hrs postinfection (reference value: 1181 mm3); settings: route subcutaneous
[34] = tested on: Staphylococcus aureus; assay: Antimicrobial activity against methicillin-susceptible Staphylococcus aureus Smith OC 4172 infected immunocompetent SKH1 mouse assessed as lesion volume at 1.6 mg/kg/day, sc measured after 48 hrs postinfection (reference value: 1181 mm3); settings: route subcutaneous
[35] = tested on: Staphylococcus aureus; assay: Antimicrobial activity against methicillin-susceptible Staphylococcus aureus Smith OC 4172 infected immunocompetent SKH1 mouse assessed as lesion volume at 6.2 mg/kg/day, sc measured after 48 hrs postinfection (reference value: 1181 mm3); settings: route subcutaneous

SMILES: Nc1nc(/C(=N/O)C(=O)N[C@@H]2C(=O)N3C(C(=O)O)=C(/C=C4\CCN([C@@H]5CCNC5)C4=O)CS[C@H]23)ns1 [CEFTOBIPROLE]
- Activity [1]: 552 mm3
- Activity [2]: 389 mm3
- Activity [3]: 1833 mm3
- Activity [4]: 580 mm3
- Activity [5]: 373 mm3
- deltalog10CFU [6]: 1.7
- fT>MIC [7]: 3.3 h
- fT>MIC [8]: 2.2 h
- fT>MIC [9]: 2.2 h
- fT>MIC [10]: >17%
- fT>MIC [11]: 13.8%
- fT>MIC [12]: 9.1%
- half-life [13]: 13 min
- half-life [14]: 30 min
- Tmax [15]: 7.5 min
- Tmax [16]: 15 min
- fCmax [17]: 17 µg/g
- fAUC [18]: 690 µg·min/mL
- fAUC [19]: 704 µg·min/mL
- MIC [20]: 0.25 µg/mL
- MIC [21]: 1 µg/mL
- half-life [22]: 13 min
- half-life [23]: 19 min
- Tmax [24]: 7.5 min
- Tmax [25]: 7.5 min
- Tmax [26]: 15 min
- Tmax [27]: 15 min
- fCmax [28]: 17 µg/mL
- fCmax [29]: 17 µg/g
- fAUC [30]: 2336 µg·min/mL
- fAUC [31]: 652 µg·min/mL
- Activity [32]: 642 mm3
- Activity [33]: 640 mm3
- Activity [34]: 937 mm3
- Activity [35]: 885 mm3
